The list is not random: actives were taken first. Their share in the collection is about 3.5%.
MrgX1 antagonist = blocks BAM8-22 activation of human MrgX1 receptor | Q96LB2 | MRGX1-HEK293 calcium flux, Fluo-4, BAM8-22 antagonism; active compounds read low | B-score at 10 µM | hit rate 1.3% among 310,000 | AID 588676;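 active = calcium-response B-score plate-corrected more than 3 library SD below zero, starting fluorescence within 5 deviations, no agonist response on first addition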;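 also: peak minus trough fluorescence over baseline after final BAM8-22 challenge near maximal dose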
Target sequence (Q96LB2 whole entry, looked up): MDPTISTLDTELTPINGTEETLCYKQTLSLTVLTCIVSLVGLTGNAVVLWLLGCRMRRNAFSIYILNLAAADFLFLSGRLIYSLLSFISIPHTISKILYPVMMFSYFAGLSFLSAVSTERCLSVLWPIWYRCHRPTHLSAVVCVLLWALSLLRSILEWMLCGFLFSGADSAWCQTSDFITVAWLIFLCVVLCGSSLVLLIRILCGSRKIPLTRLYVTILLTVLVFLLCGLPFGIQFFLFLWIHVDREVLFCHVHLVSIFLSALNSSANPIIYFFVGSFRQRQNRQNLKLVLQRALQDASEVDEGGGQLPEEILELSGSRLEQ
MrgX1 ag = activates human MrgX1 receptor signaling | MrgX1-HEK293 cells, Fluo-4 calcium fluorescence, agonist mode; active compounds read high | hit rate 0.44% among 310,000 | B-score at 10 µM | Q96LB2;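 active = calcium response B-score plate-corrected fluorescence ratio at least 3 library SD, with starting fluorescence B-score inside 5 SD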
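System – MrgX1-expressing HEK293 cells · Incubation – cells plated overnight, dye loaded 0.5 h 37 °C, 0.5 h room temperature · Technique – kinetic Fluo-4 NW fluorescence of intracellular calcium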
RGS4 block = human RGS4 inhibition; B-score at 10 µM; P49798; AID 463165; HEK293 M3R/RGS4 inducible, Fluo-4 calcium flux; active compounds read high; triggered by carbachol at its EC20; hit rate 0.45% among 310,000;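 active = B-score, a plate-corrected calcium signal, over three deviations above library mean, with baseline fluorescence within five deviations of library mean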;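 also: RGS4 expression induced by doxycycline in cells with stable M3 receptor; B-score is computed from the integrated fluorescence ratio over baseline after carbachol; higher B-score means a larger calcium signal and so more RGS4 inhibition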
RGS4 act = potentiators or activators of RGS4. HEK293 M3R/inducible RGS4, carbachol calcium flux Fluo4; active compounds read low. B-score at 10 µM. hit rate 0.92% among 310,000;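 active = B-score of the integrated calcium signal more than 4 SD below the library mean, with starting fluorescence not abnormally high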;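 also: negative B-score means reduced calcium response which marks RGS4 activation or potentiation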
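Assay system: HEK293 FlpIn-TREx cells, stable M3R, doxycycline-inducible RGS4 / Probe or stimulus: carbachol, ECmax concentration / Times: overnight RGS4 induction, 30 min dye load 37 °C, 20 min compound RT / Signal: kinetic calcium fluorescence imaging with Fluo4-AM dye, 2 µM / Measure: Agonist-evoked peak-minus-minimum fluorescence over baseline, integrated ratio, B score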
MrgX1 allo act = allosterically activates human MrgX1 receptor signaling | AID 588675 | hit rate 0.63% among 310,000 | MrgX1-HEK293, Fluo-4 calcium flux, FDSS; active compounds read high | Q96LB2 | B-score at 10 µM;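 active = plate-corrected calcium response at least 3 library SD above typical, normal starting fluorescence, not activating the receptor alone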;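 also: compound read alongside a low EC10 to EC30 dose of BAM8-22 agonist; peak minus trough fluorescence over baseline measured at the second addition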
RGS4 inh valid = validation of RGS4 inhibitors. HEK293 M3R/RGS4, carbachol calcium Fluo-4 fluorescence; carbachol added at its EC20; 0 = buffer wells, 100 = carbachol control. AID 492999. shares compounds with RGS4 block. hit rate 65% among 1,700. calcium response, % at 10 µM;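 active = duplicate-averaged calcium response above the buffer-only control mean plus 5 SD of those controls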;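 also: integrated fluorescence ratio F max minus min over baseline F0; higher response in RGS4-induced cells means RGS4 inhibition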
M3R Ca ctr = checks RGS4 inhibitor effects in non-induced HEK293 M3R cells; shares compounds with RGS4 block; carbachol calcium Fluo-4; submaximal (EC20) carbachol stimulus; buffer wells 0%, carbachol control wells 100%; activity (percent), % at 10 µM; hit rate 20% among 1,900; AID 493000; call rule not given here;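 also: RGS4 induction absent so cells express M3R without RGS4; higher means more calcium signal and flags a non-specific hit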
RGS4 inh ctr2 = second counter-screen for RGS4 inhibitors: non-induced cells without carbachol | calcium response (agonist-mode artifact), % at 10 µM | shares compounds with RGS4 block | hit rate 22% among 1,900 | HEK293 M3R/RGS4 non-induced, Fluo-4 calcium, no carbachol; normalised: buffer wells 0%, carbachol wells 100% | AID 493001;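 active = duplicate-averaged calcium rise in uninduced cells above buffer wells' mean plus 5 SD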
* marks the source's active call; other numbers are inactive results; i = inactive; nt = no result given.

SMILES	MrgX1 antagonist	MrgX1 ag	RGS4 block	RGS4 act	MrgX1 allo act	RGS4 inh valid	M3R Ca ctr	RGS4 inh ctr2
Cc1nn(CC(=O)NCc2cccs2)c(=O)c2nn(-c3ccccc3)c(C)c12	i	i	i	i	i	i	i	i
CC1CCC2(CC1)NC(=O)N(CC(=O)Nc1cccc(S(=O)(=O)N3CCOCC3)c1)C2=O (centres undefined)	i	i	i	i	i	nt	nt	nt
O=C(NCCc1ccccc1)C(c1cccs1)N(C(=O)c1csnn1)C1CC1 (centres undefined)	i	i	i	i	i	nt	nt	nt
Cc1ccc2occ(/C=N/NC(N)=S)c(=O)c2c1	i	i	11*	i	i	53.5%*	66.5%*	i
COC(=O)c1sc(N2C(=O)C(=O)/C(=C(/O)c3ccccc3)C2c2ccco2)nc1C (centres undefined)	i	i	i	i	i	i	i	i
COc1cccc(-c2csc(NC3OC(=O)c4c3ccc(OC)c4OC)n2)c1 (centres undefined)	i	i	i	i	i	nt	i	i
O=C(Nc1ccc(Cl)cc1)c1ccc2c(=O)n3c(nc2c1)CCCCC3	i	i	i	i	i	nt	nt	nt
O=C1NC2(CCCCCC2)C(=O)N1Cc1cccc([N+](=O)[O-])c1	i	i	i	i	i	nt	nt	nt
COc1cc(NS(=O)(=O)c2ccc(Nc3nc(-c4ccccn4)cs3)cc2)nc(OC)n1	i	i	i	i	i	nt	i	i
Cc1ccc(C)c(NC(=O)Cc2nc(CNCC(C)C)cs2)c1	i	i	i	i	i	nt	nt	nt
COc1ccc(C[C@H](N)C(=O)N[C@H]2[C@@H](O)[C@H](n3cnc4c(N(C)C)ncnc43)O[C@@H]2CO)cc1	i	i	nt	nt	i	nt	nt	nt
O=C(CCN1CCc2ccccc2C1)c1ccc2c(c1)OCCO2	i	i	6.71*	i	i	19.5%*	i	14.0%*
Oc1ccc(N=Nc2ccccc2)o1	i	i	4.92*	i	i	7.5%*	i	i
Cn1ncc(C(N)=O)c1NC(=S)NC(=O)c1ccc(Br)o1	i	i	i	i	i	nt	nt	nt
Nc1ccc2nc(SCc3ccccc3F)sc2c1	i	i	i	i	i	nt	nt	nt
Cc1ccc(NC(=O)c2oc3ccc(S(=O)(=O)N4CCOCC4)cc3c2C)c(C)c1	i	i	i	i	i	nt	nt	nt
Nc1nc(SCC(=O)NC2CCCC2)[nH]c(=O)c1NC(=O)c1cccs1	i	i	i	i	i	nt	nt	nt
Cc1cc(N2CCOCC2)ccc1/C=C\[N+](=O)[O-]	i	67*	27.4*	i	i	98.0%*	57.0%*	75.0%*
CCCN(C(=O)c1ccc2c(SCC(=O)O)c3c(nc2c1)CCC3)c1cccc(C)c1	i	i	i	i	i	nt	nt	nt
Cc1ccc(-n2c(SCC(N)=O)nnc2-c2ccccn2)cc1	i	i	i	i	i	nt	nt	nt
CC1=NN(c2ccc(Cl)cc2)C(=O)C1C(c1cccc(O)c1)c1c(C)[nH]n(-c2ccc(Cl)cc2)c1=O (centres undefined)	i	i	i	i	i	nt	35.5%*	i
O=C(Nc1ccc(N2CCCC2)cc1)c1cccc(Cl)c1Cl	i	i	i	i	i	nt	nt	nt

Compound activity as filed in PubChem.
